Experimental data published in article PMC5498144 (BMB Reports, 2017).

Experiments:
[1] = molecular target: T1, PTPN2 (Homo sapiens, UniProt P17706); test: DARTS assay; assay type: binding; settings: 1 μM pretreatment 20 min, then trypsin on ice; PTPN2/trypsin 100:1
T1 sequence (P17706 1-415): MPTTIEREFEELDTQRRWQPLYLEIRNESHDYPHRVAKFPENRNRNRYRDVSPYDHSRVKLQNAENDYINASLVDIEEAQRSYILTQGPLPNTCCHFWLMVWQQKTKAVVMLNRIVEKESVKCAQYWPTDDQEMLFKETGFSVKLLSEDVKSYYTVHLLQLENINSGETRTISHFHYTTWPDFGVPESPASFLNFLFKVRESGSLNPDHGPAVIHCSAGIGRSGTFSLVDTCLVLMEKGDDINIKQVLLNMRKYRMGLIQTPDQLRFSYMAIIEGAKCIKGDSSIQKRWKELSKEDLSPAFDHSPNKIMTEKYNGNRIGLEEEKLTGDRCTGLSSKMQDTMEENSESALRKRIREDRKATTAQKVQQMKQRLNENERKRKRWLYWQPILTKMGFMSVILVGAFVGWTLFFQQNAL

[2] = molecular target: PTEN (Homo sapiens, UniProt P60484); test: In vitro phosphatase assay with OMFP as substrate; assay type: biochemical
PTEN, sequence (P60484 whole entry, species assumed): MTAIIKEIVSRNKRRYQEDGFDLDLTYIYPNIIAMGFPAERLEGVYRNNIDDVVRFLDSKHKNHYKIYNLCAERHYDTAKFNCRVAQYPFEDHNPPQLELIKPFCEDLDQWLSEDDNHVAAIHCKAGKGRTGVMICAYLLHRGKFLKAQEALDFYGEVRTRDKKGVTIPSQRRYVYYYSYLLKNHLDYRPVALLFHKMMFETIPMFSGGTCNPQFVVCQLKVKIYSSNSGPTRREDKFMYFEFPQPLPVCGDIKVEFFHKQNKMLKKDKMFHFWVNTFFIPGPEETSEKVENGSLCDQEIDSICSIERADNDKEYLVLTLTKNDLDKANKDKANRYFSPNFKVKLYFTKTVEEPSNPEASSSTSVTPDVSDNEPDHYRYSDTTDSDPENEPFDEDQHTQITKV
Method in brief: (§1)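 His-tagged human PTPs expressed in E. coli BL21(DE3)-RIL (1 mM IPTG, 37°C, 3 h) and Ni-NTA purified. 100 nM enzyme in 30 mM Tris-HCl pH 7.0, 75 mM NaCl, 1 mM EDTA, 0.4 mM DTT, 0.132% BSA, 1% DMSO final. Test compound (water-dissolved; 0, 5, 10 μM) present; started with 100 μM OMFP; 30 min at 37°C. Fluorescence ex 495/em 535 nm; triplicates; IC50 by curve fitting.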

[3] = molecular target: DUSP3 (Homo sapiens, UniProt P51452); test: In vitro phosphatase assay with OMFP as substrate; assay type: biochemical
DUSP3, sequence (P51452 whole entry, species assumed): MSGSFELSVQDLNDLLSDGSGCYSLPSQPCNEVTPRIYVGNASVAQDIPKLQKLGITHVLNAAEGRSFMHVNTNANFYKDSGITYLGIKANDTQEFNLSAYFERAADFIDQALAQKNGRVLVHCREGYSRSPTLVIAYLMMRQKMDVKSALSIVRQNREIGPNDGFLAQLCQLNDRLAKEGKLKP
Method in brief: as §1

[4] = molecular target: T2, DUSP18 (Homo sapiens, UniProt Q8NEJ0); test: In vitro phosphatase assay with OMFP as substrate; assay type: biochemical
T2 sequence (Q8NEJ0 1-188): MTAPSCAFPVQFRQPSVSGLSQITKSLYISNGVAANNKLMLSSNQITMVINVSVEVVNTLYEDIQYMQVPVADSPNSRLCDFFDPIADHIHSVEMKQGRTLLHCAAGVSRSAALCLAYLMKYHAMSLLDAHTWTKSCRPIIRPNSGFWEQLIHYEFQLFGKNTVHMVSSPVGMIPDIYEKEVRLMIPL
Method in brief: as §1

[5] = test system: HEK 293 cells; test: Cell viability assay; assay type: cell-based, human; settings: 6 h, up to 1.5 μM (tested 1, 1.5, 2, 3 μM)
Method in brief: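 HEK 293 cells grown in DMEM with 10% FBS and 1% penicillin/streptomycin under 5% CO2. Seeded at 1.5 × 10^6 cells/well and left overnight, then exposed to test compound (1, 1.5, 2, 3 μM) for 6 h. Water-soluble tetrazolium reagent added for 1 h at 37°C; absorbance read at 450 nm against a 650 nm reference. Mean ± SEM of three independent experiments; Student's t-test versus untreated.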

[6] = molecular target: T3, SSH3 (Homo sapiens, UniProt Q8TE77); test: In vitro phosphatase assay with OMFP as substrate; assay type: biochemical
T3 sequence (Q8TE77 1-659): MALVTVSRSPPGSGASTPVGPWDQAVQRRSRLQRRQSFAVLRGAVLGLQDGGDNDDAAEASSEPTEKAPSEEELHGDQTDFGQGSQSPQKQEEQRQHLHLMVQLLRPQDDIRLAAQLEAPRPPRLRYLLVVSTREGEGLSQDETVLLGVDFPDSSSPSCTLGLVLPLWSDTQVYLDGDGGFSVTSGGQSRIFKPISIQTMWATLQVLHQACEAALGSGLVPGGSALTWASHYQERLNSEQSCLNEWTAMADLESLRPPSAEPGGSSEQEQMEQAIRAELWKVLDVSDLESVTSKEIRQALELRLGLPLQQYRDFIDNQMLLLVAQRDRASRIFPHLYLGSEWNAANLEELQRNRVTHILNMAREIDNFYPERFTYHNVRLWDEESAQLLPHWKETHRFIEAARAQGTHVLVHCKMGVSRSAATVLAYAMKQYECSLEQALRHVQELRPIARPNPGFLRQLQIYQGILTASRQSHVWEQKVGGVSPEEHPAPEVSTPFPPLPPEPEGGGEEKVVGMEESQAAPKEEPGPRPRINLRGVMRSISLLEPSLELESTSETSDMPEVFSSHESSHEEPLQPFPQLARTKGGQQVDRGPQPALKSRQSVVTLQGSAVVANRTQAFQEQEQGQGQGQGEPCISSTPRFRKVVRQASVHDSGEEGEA
Method in brief: as §1

[7] = molecular target: T4, Laforin (Homo sapiens, UniProt O95278); test: In vitro phosphatase assay with OMFP as substrate; assay type: biochemical
T4 sequence (O95278 1-331): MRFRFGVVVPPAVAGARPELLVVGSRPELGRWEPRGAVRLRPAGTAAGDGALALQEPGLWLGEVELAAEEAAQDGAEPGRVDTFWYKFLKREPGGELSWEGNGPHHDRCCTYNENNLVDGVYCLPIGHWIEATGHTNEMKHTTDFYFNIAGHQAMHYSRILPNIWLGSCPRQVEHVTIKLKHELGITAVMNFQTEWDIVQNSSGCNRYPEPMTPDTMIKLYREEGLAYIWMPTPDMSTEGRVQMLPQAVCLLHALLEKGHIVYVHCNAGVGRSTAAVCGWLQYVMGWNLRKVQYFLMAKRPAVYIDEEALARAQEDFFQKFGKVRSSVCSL
Method in brief: as §1

[8] = test system: PTPN2-mediated dephosphorylation of STAT3 at Tyr-705; assay type: cell-based, human; settings: HEK 293 cells with FLAG-PTPN2, 1.5 μM 6 h, then IL-6 10 ng/ml 30 min
Method in brief: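 HEK 293 cells transfected with FLAG-PTPN2 wild type or catalytically dead C216S plasmid using polyethylenimine. After 42 h, treated with test compound (1.5 μM) for 6 h, then IL-6 (10 ng/ml) for 30 min. Cells lysed in PTP lysis buffer. Immunoblots probed for phospho-STAT3 Tyr-705 and total STAT3, detected by ECL and quantified by densitometry relative to the IL-6-stimulated group.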

[9] = molecular target: T5, DUSP23 (Homo sapiens, UniProt Q9BVJ7); test: In vitro phosphatase assay with OMFP as substrate; assay type: biochemical
T5 sequence (Q9BVJ7 1-150): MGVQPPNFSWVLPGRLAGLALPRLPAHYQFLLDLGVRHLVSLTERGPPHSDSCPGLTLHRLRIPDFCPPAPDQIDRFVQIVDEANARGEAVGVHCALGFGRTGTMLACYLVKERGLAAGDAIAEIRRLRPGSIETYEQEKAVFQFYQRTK
Method in brief: as §1

[10] = molecular target: T6, DUSP8 (Homo sapiens, UniProt Q13202); test: In vitro phosphatase assay with OMFP as substrate; assay type: biochemical
T6 sequence (Q13202 1-625): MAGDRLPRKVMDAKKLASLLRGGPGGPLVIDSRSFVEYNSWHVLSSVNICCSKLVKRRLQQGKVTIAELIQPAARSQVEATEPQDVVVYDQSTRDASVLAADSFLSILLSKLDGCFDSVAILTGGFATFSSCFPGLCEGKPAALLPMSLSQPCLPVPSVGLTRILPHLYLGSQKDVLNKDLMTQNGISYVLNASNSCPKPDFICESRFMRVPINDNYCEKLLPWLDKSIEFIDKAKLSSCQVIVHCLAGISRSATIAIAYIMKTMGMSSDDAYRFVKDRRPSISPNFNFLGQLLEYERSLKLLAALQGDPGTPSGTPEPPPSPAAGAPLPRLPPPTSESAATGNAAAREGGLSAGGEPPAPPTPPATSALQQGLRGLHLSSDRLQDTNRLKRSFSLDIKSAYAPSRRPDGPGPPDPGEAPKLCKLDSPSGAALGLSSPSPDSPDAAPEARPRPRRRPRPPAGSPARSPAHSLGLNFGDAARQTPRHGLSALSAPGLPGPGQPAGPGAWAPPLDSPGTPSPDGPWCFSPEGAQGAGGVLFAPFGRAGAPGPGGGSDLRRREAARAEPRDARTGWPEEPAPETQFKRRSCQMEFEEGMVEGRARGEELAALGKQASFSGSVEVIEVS
Method in brief: as §1

[11] = molecular target: T7, Cdc25B (Homo sapiens, UniProt P30305); test: In vitro phosphatase assay with OMFP as substrate; assay type: biochemical
T7 sequence (P30305 1-580): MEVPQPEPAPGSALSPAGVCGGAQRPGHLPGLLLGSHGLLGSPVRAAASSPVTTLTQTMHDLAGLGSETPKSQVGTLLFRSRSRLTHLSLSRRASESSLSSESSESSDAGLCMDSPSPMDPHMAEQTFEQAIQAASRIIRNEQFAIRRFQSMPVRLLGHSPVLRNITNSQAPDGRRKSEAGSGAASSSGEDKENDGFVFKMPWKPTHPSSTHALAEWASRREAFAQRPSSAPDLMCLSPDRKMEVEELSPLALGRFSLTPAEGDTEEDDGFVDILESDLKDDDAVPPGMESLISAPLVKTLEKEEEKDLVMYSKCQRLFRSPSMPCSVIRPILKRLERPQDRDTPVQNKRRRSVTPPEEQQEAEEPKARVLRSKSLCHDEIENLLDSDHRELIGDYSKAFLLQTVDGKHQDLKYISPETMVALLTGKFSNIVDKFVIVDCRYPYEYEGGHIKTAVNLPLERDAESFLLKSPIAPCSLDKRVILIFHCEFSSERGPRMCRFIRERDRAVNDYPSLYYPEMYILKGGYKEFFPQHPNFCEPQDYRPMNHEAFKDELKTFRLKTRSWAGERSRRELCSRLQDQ
Method in brief: as §1

[12] = molecular target: T8, CD45 (Homo sapiens, UniProt P08575); test: In vitro phosphatase assay with OMFP as substrate; assay type: biochemical
T8 sequence (P08575 653-912 limits assumed): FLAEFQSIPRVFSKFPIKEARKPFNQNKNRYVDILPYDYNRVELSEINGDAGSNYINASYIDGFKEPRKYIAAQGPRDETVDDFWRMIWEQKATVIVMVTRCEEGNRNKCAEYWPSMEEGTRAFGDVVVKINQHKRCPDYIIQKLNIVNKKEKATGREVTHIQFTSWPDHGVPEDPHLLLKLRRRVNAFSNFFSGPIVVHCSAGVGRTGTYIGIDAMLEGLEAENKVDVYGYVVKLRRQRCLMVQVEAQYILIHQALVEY
Method in brief: as §1

[13] = molecular target: T1, PTPN2; test: Kinetic analysis; assay type: biochemical

IC50 [2] | IC50 [3] | IC50 [4] | IC50 [6] | IC50 [7] | IC50 [9] | IC50 [10] | IC50 [11] | IC50 [12] | Ki [13] | SMILES | Proteolysis of PTPN2 by trypsin (DARTS) [1] | Cytotoxic effects (cell viability) [5] | PTPN2-mediated dephosphorylation of STAT3 at Tyr-705 [8]
– | – | – | – | – | – | – | – | – | – | O=S(=O)(F)Cc1ccccc1 [PMSF, phenylmethylsulfonyl fluoride] | decreased | – | –
1.78 ± 0.34 µM | > 50 µM | > 50 µM | > 50 µM | > 100 µM | > 50 µM | > 50 µM | > 50 µM | 0.86 ± 0.03 µM | 0.76 ± 0.08 µM | CC(C)(C)C(=O)Nc1ccc2c(c1)C(=O)C(=O)c1ccccc1-2 [PTP inhibitor XIX, N-[9, 10-dioxo-9, 10-dihydro-phenanthren-2-yl]-2,2-dimethyl-propionamide] | – | no apparent cytotoxic effects | inhibited
